Source: ChEMBL document CHEMBL1152519, “Synthesis, structural activity-relationships, and biological evaluation of novel amide-based allosteric binding site antagonists in NR1A/NR2B N-methyl-D-aspartate receptors” (Bioorg Med Chem, 2009)
Activity calls are given as the source filed them. The calls are words filed in the database; no cut-off is given here.

Experiments:
[1] = target: Glutamate receptor ionotropic, NMDA 2B (Mus musculus, UniProt P35438+Q01097, D101A); assay: Antagonist activity at mouse NR1/NR2B receptor D101A mutant expressed in Xenopus laevis oocytes assessed as inhibition of glutamate/glycine-induced current by two electrode voltage clamp method; assay type: functional, cell-based, Oocyte
In short: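 Oocytes express NR1/NR2B amino-terminal-domain mutants (mouse D101A point mutant; rat ATD deletion). Concentration–effect curves were recorded by two-electrode voltage clamp at −40 mV and 23 °C, with 50 μM glutamate plus 30 μM glycine. Each step is compound plus agonists, expressed relative to agonists alone.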

[2] = target: Glutamate NMDA receptor; Grin1/Grin2b (Rattus norvegicus) (UniProt P35439+Q00960); assay: Antagonist activity at rat recombinant NR1/NR2B receptor expressed in Xenopus laevis oocytes assessed as inhibition of glutamate/glycine-induced current at 3 uM by two electrode voltage clamp method; assay type: functional, cell-based; details: Oocyte
In short: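 Oocytes (stage V–VI, Xenopus laevis) injected with NR1 and NR2 cRNA, held 1–7 d at 15 °C. TEVC at −40 mV, 23 °C, in 90 NaCl/1 KCl/10 HEPES/0.5 BaCl2 (mM) plus 10 μM EDTA. Current to 50 μM glutamate plus 30 μM glycine with 3 μM compound, given as percent of control; 4–10 oocytes.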

[3] = target: T1, Glutamate NMDA receptor; GRIN1/GRIN2B (Homo sapiens, UniProt Q05586+Q13224); assay: Antagonist activity at human recombinant NR1/NR2B receptor expressed in frog oocytes assessed as inhibition of glutamate/glycine-induced current at 3 uM by two electrode voltage clamp method; assay type: functional, cell-based; details: Oocyte
[4] = target: Glutamate receptor 1 (Rattus norvegicus) (UniProt P19490); assay: Antagonist activity at rat recombinant GluR1 expressed in Xenopus laevis oocytes assessed as inhibition of glutamate-induced current at 3 uM by two electrode voltage clamp method relative to control; assay type: functional, cell-based; details: Oocyte
In short: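 GluR1 homomers expressed from 5–10 ng cRNA in Xenopus oocytes. Clamped at −40 mV. Currents evoked by 100 μM glutamate with 3 μM compound, expressed as % of control without compound. Mean ± SEM, 4–10 oocytes; paired t-test.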

[5] = target: Glutamate receptor ionotropic, kainate 2 (Rattus norvegicus) (UniProt P42260); assay: Antagonist activity at rat recombinant GluR6 expressed in Xenopus laevis oocytes assessed as inhibition of concanavalin A/glutamate-induced current at 3 uM by two electrode voltage clamp method; assay type: functional, cell-based; details: Oocyte
In short: (§1)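 Oocytes expressing homomeric GluR6 (5–10 ng cRNA) pretreated 5 min with 10 μM concanavalin-A. Currents evoked by 100 μM glutamate at −40 mV, with or without 3 μM compound, and given as percent of control. Mean ± SEM of 4–10 oocytes; paired t-test.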

[6] = target: T2, Glutamate NMDA receptor; Grin1/Grin2b (Rattus norvegicus, UniProt P35439+Q00960); assay: Antagonist activity at wild type rat NR1/NR2B receptor expressed in Xenopus laevis oocytes assessed as inhibition of glutamate/glycine-induced current by two electrode voltage clamp method; assay type: functional, cell-based, Oocyte
In short: (§2)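 Xenopus oocytes expressing NR1/NR2 (wild type or amino terminal domain deletion mutant) recorded by TEVC at −40 mV, room temperature, pH 7.4–7.6, with EDTA 10 μM. Maximal glutamate/glycine applied alone, then with 5–8 successive compound concentrations. Leak-corrected; responses under 50 nA excluded. IC50 from fitted composite curve. NR1/NR2A oocytes were pre-incubated in 50 μM BAPTA-AM.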

[7] = target: Glutamate receptor ionotropic, kainate 2 (Rattus norvegicus) (UniProt P42260); assay: Antagonist activity at rat recombinant GluR6 expressed in Xenopus laevis oocytes assessed as inhibition of concanavalin A/glutamate-induced current at 3 uM by two electrode voltage clamp method relative to control; assay type: functional, cell-based; details: Oocyte; in short: as §1
hERG (KCNH2) = hERG (KCNH2) (Homo sapiens, UniProt Q12809); assay: Displacement of [3H]astemizole from human recombinant ERG expressed in HEK293 cells at 10 uM; assay type: cell-based; details: HEK293 cells expressing human recombinant ERG, probe [3H]astemizole, read-out: Activity
[8] = target: Glutamate NMDA receptor; Grin1/Grin2a (Rattus norvegicus) (UniProt P35439+Q00959); assay: Antagonist activity at rat recombinant NR1/NR2A receptor expressed in Xenopus laevis oocytes assessed as inhibition of glutamate/glycine-induced current at 3 uM by two electrode voltage clamp method relative to control; assay type: functional, cell-based; details: Oocyte
In short: (§3)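 Xenopus oocytes injected with NR1-1a (3–5 ng) plus NR2A, 2B, 2C or 2D cRNA (7–10 ng), kept at 15 °C. Voltage clamp at −40 mV. Responses to 50 μM glutamate + 30 μM glycine with 3 μM compound, as % of response without compound. NR2A oocytes pre-loaded with 50 μM BAPTA-AM. Mean ± SEM, 4–10 oocytes; paired t-test.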

[9] = target: Glutamate NMDA receptor; Grin1/Grin2c (Rattus norvegicus) (UniProt P35439+Q00961); assay: Antagonist activity at rat recombinant NR1/NR2C receptor expressed in Xenopus laevis oocytes assessed as inhibition of glutamate/glycine-induced current at 3 uM by two electrode voltage clamp method relative to control; assay type: functional, cell-based; details: Oocyte; in short: as §3
[10] = target: Ionotropic glutamate receptor NMDA 1/2D (Rattus norvegicus) (UniProt P35439+Q62645); assay: Antagonist activity at rat recombinant NR1/NR2D receptor expressed in Xenopus laevis oocytes assessed as inhibition of glutamate/glycine-induced current at 3 uM by two electrode voltage clamp method relative to control; assay type: functional, cell-based; details: Oocyte; in short: as §3
[11] = target: Glutamate NMDA receptor; Grin1/Grin2a (Rattus norvegicus, UniProt P35439+Q00959); assay: Antagonist activity at rat recombinant NR1/NR2A receptor expressed in Xenopus laevis oocytes assessed as inhibition of glutamate/glycine-induced current by two electrode voltage clamp method; assay type: functional, cell-based, Oocyte; in short: as §2
[12] = target: T1, Glutamate NMDA receptor; GRIN1/GRIN2B; assay: Antagonist activity at human recombinant NR1/NR2B receptor expressed in frog oocytes assessed as inhibition of glutamate/glycine-induced current by two electrode voltage clamp method; assay type: functional, cell-based, Oocyte
In short: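 Human NR1/NR2B cRNA injected into Xenopus oocytes. Two-electrode voltage clamp at −40 mV, 23 °C, 2–7 d after injection. Glutamate/glycine (50–100 μM/30 μM) applied, then with 5–8 compound concentrations. Bath contains 10 μM EDTA; leak-corrected.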

[13] = target: T2, Glutamate NMDA receptor; Grin1/Grin2b; assay: Antagonist activity at rat recombinant NR1/NR2B receptor expressed in frog oocytes assessed as inhibition of glutamate/glycine-induced current by two electrode voltage clamp method; assay type: functional, cell-based, Oocyte; in short: as §2
MDCK = assay: Apparent permeability from apical to basolateral side of MDR1-expressing MDCK cells at 5 uM after 2 hrs by LC-MS/MS analysis; assay type: ADME, cell-based, Canis lupus familiaris; details: dog
In short: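 MDR1-MDCK monolayers grown 7–11 days on Transwells. Compound at 5 μM in HBSS pH 7.4 (final DMSO ≤1%) added apically (A–B) or basally (B–A). Incubated 2 h at 37 °C; both compartments quantified by LC–MS/MS against a >4-point calibration. Papp given in ×10−6 cm/s; efflux ratio = B–A/A–B. Duplicates.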

[14] = target: Glutamate receptor ionotropic, NMDA 1/NMDA 2B (Mus musculus) (UniProt P35438+Q01097); assay: Antagonist activity at mouse recombinant NR1/NR2B receptor expressed in Xenopus laevis oocytes assessed as inhibition of glutamate/glycine-induced current at 3 uM by two electrode voltage clamp method; assay type: functional, cell-based; details: Oocyte
[15] = Antagonist activity at rat NR1/NR2B receptor deltaATD mutant expressed in Xenopus laevis oocytes assessed as inhibition of glutamate/glycine-induced current by two electrode voltage clamp method; assay type: functional, cell-based; details: Oocyte; in short: as §2

Sequence of Glutamate receptor ionotropic, kainate 2 (Rattus norvegicus) (P42260 whole entry): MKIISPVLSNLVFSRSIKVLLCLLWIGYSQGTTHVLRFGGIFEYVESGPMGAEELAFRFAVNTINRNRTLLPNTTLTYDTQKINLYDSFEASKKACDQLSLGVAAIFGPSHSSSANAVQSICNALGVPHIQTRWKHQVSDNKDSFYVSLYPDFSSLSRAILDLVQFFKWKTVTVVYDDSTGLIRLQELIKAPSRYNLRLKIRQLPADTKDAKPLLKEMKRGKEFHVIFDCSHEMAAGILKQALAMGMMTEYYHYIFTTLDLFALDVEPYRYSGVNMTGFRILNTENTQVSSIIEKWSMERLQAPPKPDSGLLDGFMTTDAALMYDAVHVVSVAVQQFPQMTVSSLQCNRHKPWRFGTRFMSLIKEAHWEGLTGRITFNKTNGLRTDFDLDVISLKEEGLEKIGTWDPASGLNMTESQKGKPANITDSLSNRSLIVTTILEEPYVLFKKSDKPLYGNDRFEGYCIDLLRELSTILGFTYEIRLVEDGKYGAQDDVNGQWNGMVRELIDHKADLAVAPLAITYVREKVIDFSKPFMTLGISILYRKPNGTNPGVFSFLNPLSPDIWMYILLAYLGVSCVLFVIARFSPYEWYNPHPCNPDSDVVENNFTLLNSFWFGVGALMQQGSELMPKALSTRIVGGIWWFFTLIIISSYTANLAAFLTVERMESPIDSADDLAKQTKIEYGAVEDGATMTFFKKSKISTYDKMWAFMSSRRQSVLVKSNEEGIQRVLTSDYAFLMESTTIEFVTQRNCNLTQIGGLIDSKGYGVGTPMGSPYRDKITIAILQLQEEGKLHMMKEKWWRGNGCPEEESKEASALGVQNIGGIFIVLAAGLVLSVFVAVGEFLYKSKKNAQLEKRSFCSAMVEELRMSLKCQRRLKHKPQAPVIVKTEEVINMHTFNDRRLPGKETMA
Sequence of hERG (KCNH2) (Q12809 whole entry): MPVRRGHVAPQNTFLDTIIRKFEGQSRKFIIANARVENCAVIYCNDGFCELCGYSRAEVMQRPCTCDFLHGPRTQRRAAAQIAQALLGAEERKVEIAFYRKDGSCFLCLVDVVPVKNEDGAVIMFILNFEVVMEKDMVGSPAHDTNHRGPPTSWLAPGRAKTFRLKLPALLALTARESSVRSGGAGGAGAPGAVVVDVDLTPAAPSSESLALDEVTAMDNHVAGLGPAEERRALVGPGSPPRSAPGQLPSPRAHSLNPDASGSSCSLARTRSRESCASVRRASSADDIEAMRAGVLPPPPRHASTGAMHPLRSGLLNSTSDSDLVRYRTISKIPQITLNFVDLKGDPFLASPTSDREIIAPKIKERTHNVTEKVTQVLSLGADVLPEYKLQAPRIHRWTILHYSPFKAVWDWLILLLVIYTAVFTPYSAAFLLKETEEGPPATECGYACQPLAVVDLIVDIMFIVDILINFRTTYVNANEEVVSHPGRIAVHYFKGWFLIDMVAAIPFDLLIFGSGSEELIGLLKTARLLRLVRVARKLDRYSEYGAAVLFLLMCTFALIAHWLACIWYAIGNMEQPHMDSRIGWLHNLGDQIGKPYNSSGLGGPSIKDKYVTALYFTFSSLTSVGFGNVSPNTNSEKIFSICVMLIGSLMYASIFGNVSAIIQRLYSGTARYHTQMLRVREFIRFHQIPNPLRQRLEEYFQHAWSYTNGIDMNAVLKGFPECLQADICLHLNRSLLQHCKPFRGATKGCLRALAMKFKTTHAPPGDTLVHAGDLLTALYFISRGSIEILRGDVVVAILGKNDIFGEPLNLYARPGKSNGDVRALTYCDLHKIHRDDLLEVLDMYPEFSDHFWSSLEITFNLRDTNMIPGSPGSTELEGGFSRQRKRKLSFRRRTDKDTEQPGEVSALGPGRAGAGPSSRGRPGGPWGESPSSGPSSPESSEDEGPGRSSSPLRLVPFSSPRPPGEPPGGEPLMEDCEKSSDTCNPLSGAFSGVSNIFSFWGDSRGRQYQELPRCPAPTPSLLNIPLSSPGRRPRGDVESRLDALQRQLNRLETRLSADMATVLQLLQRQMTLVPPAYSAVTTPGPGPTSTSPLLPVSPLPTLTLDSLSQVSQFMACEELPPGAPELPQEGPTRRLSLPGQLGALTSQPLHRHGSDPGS
Sequence of Glutamate receptor 1 (Rattus norvegicus) (P19490 whole entry): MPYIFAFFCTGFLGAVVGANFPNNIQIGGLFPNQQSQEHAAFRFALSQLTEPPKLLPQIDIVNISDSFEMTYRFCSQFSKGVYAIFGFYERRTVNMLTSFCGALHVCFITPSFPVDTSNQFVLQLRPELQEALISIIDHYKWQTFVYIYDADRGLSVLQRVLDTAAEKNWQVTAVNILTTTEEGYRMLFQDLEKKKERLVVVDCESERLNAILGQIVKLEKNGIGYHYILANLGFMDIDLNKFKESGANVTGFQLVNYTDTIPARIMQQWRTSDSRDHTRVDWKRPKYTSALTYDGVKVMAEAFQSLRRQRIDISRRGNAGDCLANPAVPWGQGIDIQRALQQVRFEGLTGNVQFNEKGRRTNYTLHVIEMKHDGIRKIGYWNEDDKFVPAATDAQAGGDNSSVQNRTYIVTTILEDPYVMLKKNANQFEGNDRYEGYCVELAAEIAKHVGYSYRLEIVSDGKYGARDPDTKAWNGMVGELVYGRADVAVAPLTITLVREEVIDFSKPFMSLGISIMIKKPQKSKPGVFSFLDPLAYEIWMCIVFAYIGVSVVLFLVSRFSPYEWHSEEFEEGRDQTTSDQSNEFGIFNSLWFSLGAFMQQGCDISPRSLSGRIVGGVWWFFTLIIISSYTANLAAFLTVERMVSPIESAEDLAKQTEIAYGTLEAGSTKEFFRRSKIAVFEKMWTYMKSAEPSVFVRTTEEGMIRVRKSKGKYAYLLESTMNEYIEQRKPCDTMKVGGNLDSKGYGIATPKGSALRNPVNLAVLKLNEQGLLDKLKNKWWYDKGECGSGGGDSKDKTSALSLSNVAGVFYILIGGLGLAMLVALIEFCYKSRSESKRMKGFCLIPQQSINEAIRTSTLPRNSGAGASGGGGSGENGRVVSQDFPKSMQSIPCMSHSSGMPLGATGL
Sequence of Glutamate receptor ionotropic, NMDA 2B (Q01097 whole entry D101A, one chain of several): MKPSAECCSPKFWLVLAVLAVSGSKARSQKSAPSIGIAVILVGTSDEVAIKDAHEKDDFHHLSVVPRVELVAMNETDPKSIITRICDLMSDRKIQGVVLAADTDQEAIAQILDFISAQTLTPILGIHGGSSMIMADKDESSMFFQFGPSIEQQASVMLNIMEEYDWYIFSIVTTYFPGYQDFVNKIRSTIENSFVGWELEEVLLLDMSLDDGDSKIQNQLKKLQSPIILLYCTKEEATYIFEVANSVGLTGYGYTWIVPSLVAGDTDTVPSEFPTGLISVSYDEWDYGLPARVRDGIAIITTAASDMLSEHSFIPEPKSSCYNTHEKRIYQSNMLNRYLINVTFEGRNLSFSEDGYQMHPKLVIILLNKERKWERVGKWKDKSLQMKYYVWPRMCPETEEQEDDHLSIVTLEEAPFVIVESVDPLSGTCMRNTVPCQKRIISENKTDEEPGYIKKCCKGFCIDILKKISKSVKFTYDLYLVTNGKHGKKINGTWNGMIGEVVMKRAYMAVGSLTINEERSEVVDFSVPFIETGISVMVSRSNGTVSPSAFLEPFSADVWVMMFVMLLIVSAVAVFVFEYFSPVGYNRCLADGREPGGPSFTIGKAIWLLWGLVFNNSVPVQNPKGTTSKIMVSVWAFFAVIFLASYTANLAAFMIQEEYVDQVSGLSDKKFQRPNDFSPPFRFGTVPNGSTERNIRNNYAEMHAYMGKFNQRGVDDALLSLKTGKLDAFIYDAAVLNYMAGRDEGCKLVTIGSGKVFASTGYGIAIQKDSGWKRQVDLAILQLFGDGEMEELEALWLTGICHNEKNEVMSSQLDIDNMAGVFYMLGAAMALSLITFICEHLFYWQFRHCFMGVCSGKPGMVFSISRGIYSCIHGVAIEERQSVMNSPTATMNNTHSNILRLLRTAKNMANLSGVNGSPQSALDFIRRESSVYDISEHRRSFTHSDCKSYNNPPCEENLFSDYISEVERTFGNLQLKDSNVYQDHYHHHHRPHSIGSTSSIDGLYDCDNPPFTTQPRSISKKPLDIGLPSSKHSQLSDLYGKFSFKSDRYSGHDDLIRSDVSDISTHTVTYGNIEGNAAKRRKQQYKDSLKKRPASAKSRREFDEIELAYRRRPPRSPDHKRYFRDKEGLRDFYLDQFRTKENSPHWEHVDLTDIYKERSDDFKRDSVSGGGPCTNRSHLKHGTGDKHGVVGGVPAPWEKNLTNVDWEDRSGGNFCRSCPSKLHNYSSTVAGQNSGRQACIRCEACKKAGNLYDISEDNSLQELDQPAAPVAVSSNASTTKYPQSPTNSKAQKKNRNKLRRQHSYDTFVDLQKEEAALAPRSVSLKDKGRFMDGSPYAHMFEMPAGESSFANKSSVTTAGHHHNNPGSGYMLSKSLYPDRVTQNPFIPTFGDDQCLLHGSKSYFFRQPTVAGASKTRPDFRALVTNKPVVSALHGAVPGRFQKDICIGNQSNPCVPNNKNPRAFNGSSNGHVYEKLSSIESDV

CS(=O)(=O)Nc1ccc(OCC(=O)NCCNc2ccc(Cl)c(Cl)c2)cc1
IC50 [1]: 52 µM | inhibition [2]: 88% | inhibition [3]: 90% | % response [4]: 101% | inhibition [5]: inactive | IC50 [6]: 0.057 µM | % response [7]: 99% | inhibition at 10 µM (hERG (KCNH2)): 43% | % response [8]: 92% | % response [9]: 98% | % response [10]: 91% | IC50 [11]: 82 µM | IC50 [12]: 0.054 µM | IC50 [13]: 0.057 µM | Papp (MDCK): 1.8 ×10⁻⁶ cm/s | inhibition [14]: 78% | IC50 [15]: 563 µM
